Assays:
Assay type in all cases: cell-based
[1] = molecular target: T1, Peroxisome proliferator-activated receptor delta (Homo sapiens) (UniProt Q03181); test: Agonist activity at Gal4-fused human PPARdelta LBD transfected in HEK293T cells assessed as maximal relative activation incubated for 14 to 16 hrs by dual-Glo luciferase assay relative to L165,041; settings: time 14-16 hrs
T1 sequence (whole entry): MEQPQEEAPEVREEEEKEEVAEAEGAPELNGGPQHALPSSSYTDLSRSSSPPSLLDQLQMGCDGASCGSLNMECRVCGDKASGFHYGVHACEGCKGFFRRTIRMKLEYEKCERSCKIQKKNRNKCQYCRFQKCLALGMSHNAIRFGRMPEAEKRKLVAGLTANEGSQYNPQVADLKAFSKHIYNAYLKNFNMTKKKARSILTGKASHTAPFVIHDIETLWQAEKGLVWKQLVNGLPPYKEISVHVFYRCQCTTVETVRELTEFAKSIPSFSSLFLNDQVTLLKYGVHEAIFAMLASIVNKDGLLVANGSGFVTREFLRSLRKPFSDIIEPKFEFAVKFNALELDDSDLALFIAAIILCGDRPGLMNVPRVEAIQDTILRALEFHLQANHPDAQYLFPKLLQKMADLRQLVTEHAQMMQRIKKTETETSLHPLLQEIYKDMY
Summary of the method: (§1)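 HEK293T cells transiently transfected with pFR-Luc, pRL-SV40 and Gal4 fusion of human PPAR hinge region plus LBD. Compound added 5 h later in Opti-MEM with 0.1% DMSO, then left overnight (14−16 h). Dual-Glo firefly/Renilla luciferase read, giving RLU. Fold activation is taken against the DMSO control. Max relative activation is set against 1 μM GW7647 (α) or L165,041 (δ). EC50 from a four-parameter fit. Duplicates, ≥3 independent runs.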

[2] = molecular target: T2, Peroxisome proliferator-activated receptor delta (Homo sapiens, UniProt Q03181); test: Agonist activity at Gal4-fused human PPARdelta LBD transfected in HEK293T cells assessed as transcriptional activation incubated for 14 to 16 hrs by dual-Glo luciferase assay; summary of the method: as §1
T2 sequence (Q03181 whole entry): T1 sequence (whole entry)

[3] = molecular target: T3, Peroxisome proliferator-activated receptor alpha (Homo sapiens) (UniProt Q07869); test: Agonist activity at Gal4-fused human PPARalpha LBD transfected in HEK293T cells assessed as maximal relative activation incubated for 14 to 16 hrs by dual-Glo luciferase assay relative to GW7647; settings: time 14-16 hrs; summary of the method: as §1
T3 sequence (whole entry): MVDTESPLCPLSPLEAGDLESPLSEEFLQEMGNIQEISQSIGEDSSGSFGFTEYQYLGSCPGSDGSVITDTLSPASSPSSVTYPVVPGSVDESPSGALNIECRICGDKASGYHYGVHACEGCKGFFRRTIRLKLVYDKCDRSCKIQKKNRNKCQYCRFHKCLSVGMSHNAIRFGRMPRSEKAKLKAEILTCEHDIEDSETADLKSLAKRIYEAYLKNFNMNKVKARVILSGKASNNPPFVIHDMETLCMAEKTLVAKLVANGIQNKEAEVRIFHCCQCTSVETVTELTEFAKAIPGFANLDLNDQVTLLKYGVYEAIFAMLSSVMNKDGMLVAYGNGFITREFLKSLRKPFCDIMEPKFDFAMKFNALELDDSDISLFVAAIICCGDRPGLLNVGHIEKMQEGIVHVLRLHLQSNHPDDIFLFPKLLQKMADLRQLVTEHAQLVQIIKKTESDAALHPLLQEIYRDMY

[4] = molecular target: T4, Peroxisome proliferator-activated receptor gamma (Homo sapiens, UniProt P37231); test: Agonist activity at Gal4-fused human PPARgamma LBD transfected in HEK293T cells assessed as transcriptional activation incubated for 14 to 16 hrs by dual-Glo luciferase assay
T4 sequence (P37231 whole entry): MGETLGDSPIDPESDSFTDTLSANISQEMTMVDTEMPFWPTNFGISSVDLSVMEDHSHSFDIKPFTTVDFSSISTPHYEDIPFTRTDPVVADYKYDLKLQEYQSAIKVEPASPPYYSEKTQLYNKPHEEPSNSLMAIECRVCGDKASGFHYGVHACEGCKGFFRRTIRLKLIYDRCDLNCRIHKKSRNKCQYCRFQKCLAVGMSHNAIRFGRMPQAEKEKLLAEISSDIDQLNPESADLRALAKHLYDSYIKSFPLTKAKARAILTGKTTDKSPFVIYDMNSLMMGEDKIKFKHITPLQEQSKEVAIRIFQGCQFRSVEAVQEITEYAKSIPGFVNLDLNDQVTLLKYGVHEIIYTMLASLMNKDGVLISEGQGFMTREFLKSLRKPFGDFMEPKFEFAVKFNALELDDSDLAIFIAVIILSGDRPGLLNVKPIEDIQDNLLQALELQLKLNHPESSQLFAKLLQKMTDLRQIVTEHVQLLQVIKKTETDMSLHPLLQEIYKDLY

[5] = molecular target: T5, Peroxisome proliferator-activated receptor alpha (Homo sapiens, UniProt Q07869); test: Agonist activity at Gal4-fused human PPARalpha LBD transfected in HEK293T cells assessed as transcriptional activation incubated for 14 to 16 hrs by dual-Glo luciferase assay; summary of the method: as §1
T5 sequence (Q07869 whole entry): T3 sequence (whole entry)

HEK-293T = test: Cytotoxicity against HEK293T cells assessed as reduction in cell viability at >= 6 uM; settings: human

`Cc1ccc(/N=N/c2ccc(OCCc3ccc(OC(C)(C)C(=O)O)cc3)cc2)cc1` gave a max activation [1] of 33%, an EC50 [2] of 1420 nM and a max activation [3] of 24%. The EC50 [4] was over 10000 nM, the EC50 [5] was 660 nM and the Activity (HEK-293T) was “Non-Toxic”.

— ChEMBL document CHEMBL5032512, “A Photohormone for Light-Dependent Control of PPARα in Live Cells” (J Med Chem, 2021)
